Screening data deposited in PubChem by several laboratories.
Rows were chosen to be rich in hits. Some 3.1% of all compounds tested hit in one or more screens of this group.
CSN deneddyl inh: inhibitors of CSN-mediated cullin deneddylation, primary screen, biochemical, fluorescence polarization, uHTS; COP9 signalosome complex subunit 5 (Homo sapiens), Q92905; Purified CSN, SCF-Nedd8-OG deneddylation; inhibition, % at 12.5 µM; actives 0.38% (n = 360,000); AID 651999, 2013;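 active = pattern-corrected inhibition above about 35%, with an unprinted fluorescence ratio check between 0.5 and 1.5, limit read from the data, passing the limit was not always enough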
Target sequence (Q92905 whole entry, looked up, one chain of several): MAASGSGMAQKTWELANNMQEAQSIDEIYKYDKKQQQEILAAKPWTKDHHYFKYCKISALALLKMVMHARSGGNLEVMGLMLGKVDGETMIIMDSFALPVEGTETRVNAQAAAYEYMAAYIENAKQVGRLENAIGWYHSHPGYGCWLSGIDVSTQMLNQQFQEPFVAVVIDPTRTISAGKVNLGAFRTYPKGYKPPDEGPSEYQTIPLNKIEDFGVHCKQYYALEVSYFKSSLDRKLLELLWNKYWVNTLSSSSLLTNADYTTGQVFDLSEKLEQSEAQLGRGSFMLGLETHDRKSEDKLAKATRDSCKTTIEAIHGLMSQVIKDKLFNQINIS
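Assay system: Purified human Csn5 enzyme expressed in HEK293T cells | Amount: Enzyme 0.24 nM | Measured by: Fluorescence polarization readout | Medium: Tris/NaCl/DTT buffer, pH 7.5 | Compound dosing: One concentration, 12.5 µM, 0.25% DMSO | Times: 90 min incubation of compound, enzyme and substrate at room temperature | Control set: no-enzyme wells high, enzyme-with-substrate wells low | Read-out: % inhibition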
rCAG binder: binders of r(CAG) RNA repeats, primary screen, biochemical, fluorescence; r(CAG) RNA repeat, TO-PRO-1 dye displacement fluorescence; inhibition, % at 3 µM; actives 1.3% (n = 370,000);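 active = inhibition above the plate cutoff, the mean of all test compounds on that plate plus 3 SD, cut at about 35% in these data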;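 also: higher means more dye released from RNA so lower well fluorescence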
LEDGF integ inh: blockers of LEDGF/p75-dependent integrase strand transfer – biochemical, TR-FRET, high throughput, primary screen; TR-FRET IN-LEDGF/p75 DNA integration, Eu/Cy5; HIV-1 integrase (with human LEDGF/p75); actives 0.64% (n = 370,000); AID 743269, 2014; inhibition, % at 3.7 µM;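 active = inhibition above the screen-wide mean plus 3 SD, cut at about 13% in these data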;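 also: signal is the Cy5 over europium emission ratio at 671 and 618 nm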
ATG4B inh: ATG4B protease inhibitors, primary screen, biochemical, fluorescence, uHTS | Cysteine protease ATG4B (Homo sapiens), Q9Y4P1 | ATG4B cleavage of LC3-PLA2, NBD-HPC fluorescence, 1 h | inhibition, % at 8.33 µM | actives 0.51% (n = 340,000); in the data active = inhibition above about 40%
MBD2 inh: inhibitors of MBD2 binding to methylated DNA, primary screen, biochemical, TR-FRET, DNA-binding domain, human | Methyl-CpG-binding domain protein 2 (Homo sapiens), Q9UBB5 | MBD2 binding to methylated oligonucleotide | inhibition, % at 4.4 µM | actives 0.31% (n = 370,000) | AID 686964, 2013; in the data active = inhibition above about 13%
UHRF1 binding: UHRF1 methylated DNA binding inhibitors, primary screen, counter-screen for MBD2 inhibitor project, biochemical, TR-FRET, human UHRF1, single concentration; inhibition, % at 4.4 µM; E3 ubiquitin-protein ligase UHRF1 (Homo sapiens), Q96T88; actives 0.75% (n = 370,000); UHRF1 binding to methylated oligo; in the data active = inhibition above about 21%;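 also: UHRF1 SRA domain binding a hemimethylated CpG hairpin DNA probe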
rCAG bind conf: small molecules binding CAG repeat RNA – biochemical, fluorescence, confirmation. actives 70% (n = 4,300). shares compounds with rCAG binder. inhibition, % at 3 µM. r(CAG) RNA repeat, TO-PRO-1 dye displacement fluorescence;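 active = inhibition above a per-plate cutoff, the mean inhibition of sample wells plus 3 SD, cut at about 35% in these data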;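 also: loss of TO-PRO-1 fluorescence as compound displaces dye from 1x1 AA loop RNA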
DNA CAG counter: displacement of TO-PRO-1 from CAG DNA duplex, counter-screen for rCAG RNA repeat binder project, biochemical, fluorescence, TO-PRO-1 dye, d(CAG) DNA oligo; shares compounds with rCAG binder; d(CAG) DNA oligo TO-PRO-1 dye displacement; inhibition, % at 3 µM; actives 94% (n = 4,300); AID 652068, 2013;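 active = inhibition above its plate's cutoff, the mean test-well inhibition plus 3 SD, cut at about 4.8% in these data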;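 also: hits displace the dye from DNA and so lower well fluorescence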
Large screens that a line does not name were inactive (follow-up assays come after a bar, where shown).

O=S(=O)(c1ccccc1)c1cc(O)ccc1O	none
COC(=O)Cc1ccc(NC(=S)NCCCN2CCOCC2)cc1	none
Cc1cc(C(C)(C)C)cc(S(=O)(=O)Nc2ccc(O)c(C(=O)O)c2)c1C	rCAG binder 56.8 | rCAG bind conf inactive | DNA CAG counter 5.3
Cc1nc2ccc(N)cc2c(=O)n1Cc1ccc(Cl)cc1	none
COc1ccc(-c2nc(-c3ccccc3)c(-c3cc([N+](=O)[O-])ccc3C)[nH]2)cc1O	none
Cc1c(Br)cc(-c2nnco2)cc1Br	rCAG binder 40 | rCAG bind conf inactive | DNA CAG counter inactive
COC(=O)Nc1nc2c(C)cccc2s1	none
O=C(Nc1cc(S(=O)(=O)Nc2ccccc2Cl)ccc1O)c1cc2c(s1)CCCC2	rCAG binder 47.8 | rCAG bind conf 66.9 | DNA CAG counter 25.8
CC(C)CC(C(=O)Nc1oc(-c2ccccc2)c(-c2ccccc2)c1C#N)N1C(=O)c2ccccc2C1=O (stereo unspecified)	rCAG binder 50.7 | rCAG bind conf 39.1 | DNA CAG counter 19.3
CC(C)[C@H](NC(=O)[C@@H]1CCCN1)C(=O)N1CCC2CCN(S(=O)(=O)c3ccccc3)CC21 (stereo partly specified)	none (no result: CSN deneddyl inh, ATG4B inh)
CN(CCc1ccccc1)C(=O)c1ccc(NC(=O)Cc2ccc(NC(=O)C3CCCN(C(=O)C4CCC4)C3)cc2)cc1 (stereo unspecified)	none
CC1(C(=O)NS(=O)(=O)c2cccs2)CCN1C(=O)C1(c2ccc(Cl)cc2)CCC1 (stereo unspecified)	none (no result: ATG4B inh)
COc1ccc([C@@H]2CC=C(C(=O)O)[C@H](c3ccc(Cl)cc3)N2S(=O)(=O)c2ccc(Cl)cc2)cc1	rCAG binder 59.1 | rCAG bind conf 74.2 | DNA CAG counter 37.5
Cc1ccc(C(=O)NN2C(=O)/C(=C/c3cccn3C)SC2=S)cc1	none
S=c1[nH]nc(COc2ccccc2)n1/N=C/c1cccc(Br)c1	rCAG binder 42.4 | rCAG bind conf 44.2 | DNA CAG counter 14.1
Cc1ccc(OCc2nnc(SCC(=O)Nc3ccc4c(c3)OCO4)n2Cc2ccco2)cc1	none (no result: CSN deneddyl inh, ATG4B inh)
Cc1sc(NC(=O)c2sc3nc4c(C)cccc4cc3c2N)c(C#N)c1C	rCAG binder 67.7 | rCAG bind conf 60.0 | DNA CAG counter 32.2
COc1cc(NC(=O)c2ccccc2)c(OC)cc1Cl	none
O=S(=O)(c1cccs1)N1CCN(c2ccccc2F)CC1	none
CC(=NNc1nc2ccccc2s1)c1ccncn1	none
Brc1ccc(CSc2nnc(SCc3ccccc3)s2)cc1	none (no result: CSN deneddyl inh, ATG4B inh)
CCCOc1ccc(C(=O)N/N=C/c2ccc(-c3ccc(S(=O)(=O)Nc4ncccn4)cc3)o2)cc1	rCAG binder 54.4, UHRF1 binding 70.1 | rCAG bind conf 60.5 | DNA CAG counter 23.6
Cn1c(COc2ccccc2)nnc1SCC(=O)Nc1ccc(S(=O)(=O)Nc2nccs2)cc1	rCAG binder 49 (no result: CSN deneddyl inh, ATG4B inh) | rCAG bind conf 47 | DNA CAG counter 18
CCc1ccc(N=C2NC(=O)/C(=C/c3ccc(OCC(=O)O)c(OC)c3)S2)cc1	rCAG binder 42.4 | rCAG bind conf 39.1 | DNA CAG counter 11.9
COc1ccc(NC(=O)Nc2nc(C(N)Cc3ccc(C(F)(F)F)cc3)cs2)cc1 (stereo unspecified)	rCAG binder 37 (no result: ATG4B inh) | rCAG bind conf inactive | DNA CAG counter inactive
O=C(O)C1=CC[C@@H](c2ccc(Cl)cc2)N(S(=O)(=O)c2ccc(Cl)cc2)[C@H]1c1ccc(F)cc1	rCAG binder 70.1 | rCAG bind conf 67.7 | DNA CAG counter 30.0
Cc1ccc(-n2c(SCC(=O)Nc3ccccc3-c3ccccc3)nnc2-c2cccs2)cc1	none (no result: CSN deneddyl inh, ATG4B inh)
O=C(OCC#CCSc1nnc(-c2cccc3ccccc23)o1)c1ccc(Cl)c(C(F)(F)F)c1	none (no result: CSN deneddyl inh, rCAG binder, ATG4B inh)
O=C(c1ccccc1)c1ccc2c(c1)OCCCO2	none
O=C(Nc1cc(Cl)ccc1O)c1cc(-c2ccco2)on1	rCAG binder 45.6 | rCAG bind conf inactive | DNA CAG counter 11.9
CC(=O)c1sc(Nc2nc3ccc(F)cc3s2)nc1C	rCAG binder 35.8 | rCAG bind conf inactive | DNA CAG counter 8.0
COC(=O)c1sc(S(=O)(=O)Nc2ccc(Br)cc2)c(C(=O)OC)c1C	rCAG binder 57.1 | rCAG bind conf 42.0 | DNA CAG counter 13.9
O=C(Cc1csc(NC(=O)Nc2cccc(Cl)c2)n1)NCc1ccccn1	rCAG binder 38.6 | rCAG bind conf inactive | DNA CAG counter 14.4
CCc1ccc(OC(C)C(=O)Nc2ccc(S(=O)(=O)Nc3nccs3)cc2)cc1 (stereo unspecified)	rCAG binder 51.6 | rCAG bind conf 38.7 | DNA CAG counter 14.1
